{"source": "paper PMC5811788", "about": "(Journal of Clinical Pharmacology, 2017)", "key": {"[1]": {"type": "in vivo, healthy subjects (human)", "details": "for Geometric Mean Ratio (90%CI) of AUClast / Geometric Mean Ratio (90%CI) of Cmax / Geometric Mean Ratio (90%CI) of AUCinf: istradefylline + rifampin vs istradefylline alone; for AUC(0-t): AUClast", "in_short": "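Crossover in 20 healthy humans. Single oral 40 mg tablet of the test compound given after ≥8 h fast, alone (period 1) or on day 8 of rifampin 600 mg once daily (days 1–20, dosed 2 h after test compound). Venous plasma sampled predose to 312 h. Noncompartmental AUClast and AUCinf, reported as geometric means and geometric mean ratios with 90% CI.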"}, "Safety and tolerability": {"assay": "Safety and tolerability", "type": "in vivo, healthy subjects (human)", "details": "for Subjects who experienced AEs: 20 subjects"}, "[2]": {"details": "ref data on file; Kyowa Kirin Pharmaceutical Development, Inc.; cited from earlier work"}, "[3]": {"details": "ref data on file; Kyowa Kirin Pharmaceutical Development, Inc.; cited from earlier work", "remark": "listed apart in the source"}, "[4]": {"details": "cited from earlier work"}, "[5]": {"tested_on": "cytochrome P450 (CYP) isoenzymes", "details": "ref data on file; Kyowa Kirin Pharmaceutical Development, Inc.; cited from earlier work"}, "[6]": {"details": "in those who received various CYP3A4 inhibitors; 1449 healthy subjects and PD patients; cited from earlier work"}, "[7]": {"details": "coadministration of ketoconazole, healthy subjects; cited from earlier work"}, "P‐glycoprotein (P‐gp)": {"tested_on": "P‐glycoprotein (P‐gp)", "details": "ref data on file; Kyowa Kirin Pharmaceutical Development, Inc.; cited from earlier work"}, "[8]": {"details": "doses of 20 and 40 mg/day; cited from earlier work"}, "A2A receptor": {"tested_on": "A2A receptor", "details": "A2A vs A1, A2B, A3; cited from earlier work"}, "[9]": {"details": "istradefylline 40 mg + steady-state rifampin 600 mg/day, arithmetic mean (SD)"}, "[10]": {"details": "istradefylline 40 mg alone, arithmetic mean (SD)"}, "[11]": {"details": "ln-transformed, istradefylline 40 mg + rifampin 600 mg/day, geometric mean (CV%)"}, "[12]": {"details": "ln-transformed, istradefylline 40 mg alone, geometric mean (CV%)"}, "[13]": {"details": "metabolite-to-parent ratio, istradefylline 40 mg alone, arithmetic mean (SD)"}, "[14]": {"details": "during administration of the substance alone"}, "[15]": {"details": "healthy subjects, independent of dose"}}, "note": "Values joined by “and” are separate entries in the source; they are usually repeats but may differ in a detail not shown here. Equal values may be shown once. Read-outs that look alike come from different tables or passages of the source. Marks after values point to notes of the source that are not given here."}
{"smiles": "CCn1c(=O)c2c(nc(/C=C/c3ccc(O)c(OC)c3)n2C)n(CC)c1=O", "note": "[M1 metabolite, 4′‐O‐monodesmethylated derivative of istradefylline]", "values": [{"measurement": "Exposure of metabolite in plasma as share of total drug exposure", "setting": "[1]; generally", "result": "< 9", "unit": "%"}, {"measurement": "AUCinf", "setting": "[1]; [9]", "result": "159 (47.6) ^b ng·h/mL"}, {"measurement": "AUClast", "setting": "[1]; [9]", "result": "118 (44.3) ng·h/mL"}, {"measurement": "t1/2", "setting": "[1]; [9]", "result": "17.6 (4.95) ^b h"}, {"measurement": "Tmax", "setting": "[1]; istradefylline 40 mg + steady-state rifampin 600 mg/day, median (min, max)", "result": "3.0 (1.0, 6.0) h"}, {"measurement": "AUClast", "setting": "[1]; [10]", "result": "123 (77.6) ng·h/mL"}, {"measurement": "Tmax", "setting": "[1]; istradefylline 40 mg alone, median (min, max)", "result": "3.5 (2.0, 12.0) h"}, {"measurement": "Geometric Mean Ratio (90%CI) of AUClast", "setting": "[1]", "result": "1.04 (0.90–1.21)"}, {"measurement": "Geometric Mean Ratio (90%CI) of Cmax", "setting": "[1]", "result": "1.79 (1.59–2.01)"}, {"measurement": "Geometric Mean Ratio (90%CI) of AUClast", "setting": "[1]; listed as istradefylline M1", "result": 1.04}, {"measurement": "Geometric Mean Ratio (90%CI) of Cmax", "setting": "[1]; listed as istradefylline M1", "result": 1.79}, {"measurement": "All M/P ratios", "setting": "[1]; istradefylline alone or with rifampin (M8: except M/P ratio for Cmax after coadministration)", "result": "< 9", "unit": "%"}, {"measurement": "Change in AUClast during rifampin coadministration (GMR comparison)", "setting": "[1]; ln-transformed data", "result": "+4%"}, {"measurement": "Change in Cmax during rifampin coadministration (GMR comparison)", "setting": "[1]; ln-transformed data", "result": "+79%"}, {"measurement": "AUClast, geometric mean", "setting": "[1]; [11]", "result": "110 (41.8) ng·h/mL"}, {"measurement": "Cmax, geometric mean", "setting": "[1]; [11]", "result": "7.0 (29.0) ng/mL"}, {"measurement": "AUClast, geometric mean", "setting": "[1]; [12]", "result": "105 (61.4) ng·h/mL"}, {"measurement": "Cmax, geometric mean", "setting": "[1]; [12]", "result": "3.90 (46.3) ng/mL"}, {"measurement": "M/P ratio (AUClast)", "setting": "[1]; [13]", "result": "0.0134 (0.0078)"}, {"measurement": "M/P ratio (Cmax)", "setting": "[1]; [13]", "result": "0.0241 (0.0045)"}, {"measurement": "Cmax", "setting": "[1]; plasma, single oral istradefylline 40 mg alone, arithmetic mean (SD)", "result": "4.34 (2.49) ng/mL"}]}
{"smiles": "CCn1c(=O)c2c(nc(/C=C/c3ccc(OC)c(OC)c3)n2C)n(CC)c1=O", "note": "[Istradefylline]", "values": [{"measurement": "Decrease in istradefylline exposure based on AUC values", "setting": "[1]; during coadministration of steady-state oral rifampin 600 mg/day", "result": "~80", "unit": "%"}, {"measurement": "Cmax", "setting": "[1]; human, plasma, oral, 40 mg", "result": 171, "unit": "ng/mL"}, {"measurement": "Tmax", "setting": "[1]; human, plasma, oral, 40 mg", "result": 2, "unit": "h"}, {"measurement": "Vd/F", "setting": "[1]; human, plasma, oral, 40 mg", "result": 515, "unit": "L"}, {"measurement": "half-life", "setting": "[1]; human, plasma, oral, 40 mg", "result": 94.8, "unit": "h"}, {"measurement": "AUC(0-t)", "setting": "[1]; human, plasma, oral, 40 mg, geometric mean, ln-transformed, istradefylline 40 mg alone, geometric mean (CV%)", "result": 9460, "unit": "ng·h/mL"}, {"measurement": "AUC(0-t)", "setting": "[1]; human, plasma, oral, 40 mg, istradefylline 40 mg alone, arithmetic mean (SD)", "result": 9850, "unit": "ng·h/mL"}, {"measurement": "Cmax", "setting": "[1]; human, plasma, po, 40 mg", "result": 181, "unit": "ng/mL"}, {"measurement": "CL/F", "setting": "[1]; [9]", "result": "20.6 (6.7) L/h"}, {"measurement": "CL/F", "setting": "[1]; [10]", "result": "4.0 (1.5) L/h"}, {"measurement": "CL/F", "setting": "[1]; istradefylline 40 mg alone, arithmetic mean (SD), listed as istradefylline", "result": "4.0 L/h and 4.00 L/h"}, {"measurement": "Geometric Mean Ratio (90%CI) of AUCinf", "setting": "[1]", "result": "0.19 (0.18–0.20)"}, {"measurement": "Geometric Mean Ratio (90%CI) of AUClast", "setting": "[1]", "result": "0.21 (0.19–0.22)"}, {"measurement": "Geometric Mean Ratio (90%CI) of Cmax", "setting": "[1]", "result": "0.55 (0.49–0.62)"}, {"measurement": "Geometric Mean Ratio (90%CI) of AUCinf", "setting": "[1]; listed as istradefylline", "result": 0.19}, {"measurement": "Geometric Mean Ratio (90%CI) of AUClast", "setting": "[1]; listed as istradefylline", "result": 0.21}, {"measurement": "Geometric Mean Ratio (90%CI) of Cmax", "setting": "[1]; listed as istradefylline", "result": 0.55}, {"measurement": "Subjects who experienced AEs", "setting": "Safety and tolerability; during administration of istradefylline + rifampin", "result": 25, "unit": "%"}, {"measurement": "Subjects who experienced AEs", "setting": "Safety and tolerability; [14]", "result": 20, "unit": "%"}, {"measurement": "Tolerability", "setting": "Safety and tolerability; given alone or in combination with rifampin", "result": "well tolerated"}, {"measurement": "Treatment-related AEs (considered related to istradefylline)", "setting": "Safety and tolerability; while receiving istradefylline alone, mild, transient disturbance in attention, asthenia, intermittent dizziness", "result": "single subject"}, {"measurement": "Aqueous solubility", "setting": "[2]", "result": "poor aqueous solubility"}, {"measurement": "Bound to plasma protein", "setting": "[3]", "result": "~98", "unit": "%"}, {"measurement": "Dose proportionality of exposure (Cmax and AUC)", "setting": "[4]; healthy subjects and PD patients", "result": "directly proportional to istradefylline dose (up to 80 mg)"}, {"measurement": "Apparent clearance (CL/F)", "setting": "[4]; [15]", "result": "4.1 to 6.0", "unit": "L/h"}, {"measurement": "Apparent volume of distribution (Vz/F)", "setting": "[4]; [15]", "result": "448 to 557", "unit": "L"}, {"measurement": "Terminal elimination half-life (t1/2)", "setting": "[4]; [15]", "result": "67 to 95", "unit": "h"}, {"measurement": "CYP isoenzymes partly involved in metabolism", "setting": "[5]", "result": "CYP1A2, 2B6, 2C8, 2C9, 2C18, and 2D6*1"}, {"measurement": "Main CYP isoenzymes involved in metabolism", "setting": "[5]", "result": "CYP1A1, 3A4, and 3A5"}, {"measurement": "Increase in AUC during the dosing interval at steady state (AUCss)", "setting": "[6]", "result": 38, "unit": "%"}, {"measurement": "Increase in AUCinf", "setting": "[7]", "result": 2.5, "unit": "fold"}, {"measurement": "P-gp substrate", "setting": "P‐glycoprotein (P‐gp)", "result": "not a P‐gp substrate"}, {"measurement": "OFF time in PD patients", "setting": "[8]", "result": "statistically significant improvement in OFF time"}, {"measurement": "In vitro affinity, selectivity among adenosine receptor subtypes", "setting": "A2A receptor", "result": "higher in vitro affinity toward the A2A receptor than for A1, A2B, and A3 receptors"}]}
{"smiles": "CO[C@H]1/C=C/O[C@@]2(C)Oc3c(C)c(O)c4c(O)c(c(/C=N/N5CCN(C)CC5)c(O)c4c3C2=O)NC(=O)/C(C)=C\\C=C\\[C@H](C)[C@H](O)[C@@H](C)[C@@H](O)[C@@H](C)[C@H](OC(C)=O)[C@@H]1C", "note": "[rifampin, reference compound]", "values": [{"measurement": "Subjects who experienced AEs", "setting": "Safety and tolerability; [14]", "result": 85, "unit": "%"}, {"measurement": "Subjects with chromaturia", "setting": "Safety and tolerability; subjects receiving rifampin", "result": 70, "unit": "%"}]}
